From paper PMC4333497 (British Journal of Cancer, 2015)
Entries after “also recorded” stand apart in the source; their conditions may differ.

How the values were obtained:
[1] = test system: patients with advanced solid tumours; assay: Safety: adverse events graded by NCI CTCAE version 3.0 in phase I study; assay type: in vivo, human
Procedure, shortened: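 Toxicity was graded by NCI CTCAE v3.0 during oral dosing in 28-day cycles. Assessments covered physical and neurological examination, vital signs, weight, performance status, and AEs/SAEs. Haematology, coagulation, biochemistry and urinalysis were done at baseline, on day 1 of every cycle, at the last visit and when clinically indicated. ECGs were done on day 1 of each cycle. ECHO/MUGA was done at baseline, at the end of cycles 2–4, then every other month. Data were summarised descriptively.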

[2] = test system: patients with advanced solid tumours; assay: Dose-limiting toxicities and MTD/RP2D determination; assay type: in vivo, human
Procedure, shortened: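 Oral capsules, once or twice weekly, in 28-day cycles under fasting conditions. Cohorts had at least three patients. A DLT was any clinically relevant AE or abnormal laboratory value in the first 28 days. A Bayesian logistic regression model with escalation with overdose control estimated the posterior probability of DLT at each dose level from cycle 1 data. MTD/RP2D was set from the model plus safety review by investigators.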

[3] = Plasma pharmacokinetics of HSP990 after oral dosing; assay type: in vivo, human; settings: for AUClast: day 22; for Cmax: steady state
Procedure, shortened: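 Oral dosing 30 min after a light breakfast, then a 3-h fast, with meal timing recorded. Plasma was assayed centrally by validated LC-MS/MS and analysed non-compartmentally. Day effect was tested by ANCOVA on log-transformed AUC and Cmax with a linear mixed-effect model.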

HSP70 = HSP70 levels in PBMCs by ELISA; assay type: in vivo, human
advanced solid tumours [4] = assay: Tumour response according to RECIST version 1.0; assay type: in vivo, human
Procedure, shortened: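 Tumours were assessed radiologically at baseline, at the end of every two 28-day cycles and at the end of treatment. Response was classified per RECIST version 1.0. Patients had at least one measurable lesion at entry and received oral capsules once or twice weekly until progression, unacceptable toxicity or withdrawal.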

advanced solid tumours [5] = assay: FDG-PET metabolic response; assay type: in vivo, human
Procedure, shortened: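 FDG-PET was done at screening/baseline, on day 10 of cycle 1 and on day 2 of cycle 3. Maximum SUV was summed across all target lesions (sSUVmax). A reduction of ⩾25% counted as objective metabolic response and an increase of ⩾25% as progression. Any new PET lesion counted as metabolic progression.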

[6] = rat model; preclinical; cited from earlier work
rats = settings: preclinical pharmacology studies, ref Novartis, 2012; cited from earlier work
dogs = settings: preclinical pharmacology studies, ref Novartis, 2012; cited from earlier work
[7] = all patients (N=64), two patients

In the case of `COc1cccc(-c2cc(F)ccc2[C@H]2Cc3nc(N)nc(C)c3C(=O)N2)n1` [HSP990], the “Total no. of patients who discontinue HSP990 (cause) beyond cycle 1” value ([1]; 2.5 mg once weekly) is reported as 0, the “Total no. of patients who discontinue HSP990 (cause) beyond cycle 1” value ([1]; 5 mg once weekly) is reported as 0 and the “Total no. of patients who discontinue HSP990 (cause) beyond cycle 1” value ([1]; 10 mg once weekly) is reported as 0. The “Total no. of patients who discontinue HSP990 (cause) beyond cycle 1” value ([1]; 20 mg once weekly) was 1 (digestive disorder), the “Description of grade ⩾3 drug-related AEs beyond cycle 1” value ([1]; 25 mg twice weekly) was “Diarrhoea” and the “Grade ⩾3 drug-related AEs beyond cycle 1” value ([1]; 25 mg twice weekly) was 2. The “Total no. of patients who discontinue HSP990 (cause) beyond cycle 1” value ([1]; 25 mg twice weekly) was 0, the “Total no. of patients who discontinue HSP990 (cause) beyond cycle 1” value ([1]; 30 mg once weekly) was 0 and the “Grade ⩾3 drug-related AEs beyond cycle 1” value ([1]; 50 mg once weekly) was 6. The “Description of grade ⩾3 drug-related AEs beyond cycle 1” value ([1]; 60 mg once weekly) was “Diarrhoea”, the “Grade ⩾3 drug-related AEs beyond cycle 1” value ([1]; 60 mg once weekly) was 3 and the “Total no. of patients who discontinue HSP990 (cause) beyond cycle 1” value ([1]; 60 mg once weekly) was 2 (diarrhoea). For the same compound, the “Adverse events requiring dose adjustment or study drug interruption, patients” value ([1]; all patients (N=64)) was 30%, the “Discontinued treatment for AEs of any causality, patients” value ([1]; all patients (N=64)) was 14% and the “Drug-related AE that led to study discontinuation, patients” value ([1]; all patients (N=64)) was 11%. For the same compound, the “Drug-related abdominal pain, patients” value ([1]; all patients (N=64)) was 16%, the “Drug-related anorexia, patients” value ([1]; all patients (N=64)) was 25% and the “Drug-related diarrhoea, patients” value ([1]; all patients (N=64)) was 73%. The “Drug-related dizziness, patients” value ([1]; all patients (N=64)) was 19%, the “Drug-related insomnia, patients” value ([1]; all patients (N=64)) was 25% and the “Drug-related nausea, patients” value ([1]; all patients (N=64)) was 22%. For the same compound, the “Drug-related tremor, patients” value ([1]; all patients (N=64)) was 19%, the “Drug-related vomiting, patients” value ([1]; all patients (N=64)) was 14% and the “Grade 3 QTc prolongation, drug-related” value [1, 7] was 3%. For the same compound, the “Grade 3 asthenia, drug-related” value [1, 7] was 3%, the “Grade 3 hyponatremia, drug-related” value [1, 7] was 3% and the “Grade 3 increased ALT and/or AST, drug-related” value [1, 7] was 3%. For the same compound, the Dose delays ([1]; all patients, mostly due to AEs) was 22 patients, the “Neurotoxicities leading to study drug discontinuation, patients” value ([1]; during and beyond cycle 1, all patients) was 14% and the Drug-related deaths ([1]; on study and up to 28 days after the last dose) was “No drug-related deaths”. The “Total no. of patients with DLTs” value ([2]; 2.5 mg once weekly, 3 DLT evaluable patients) was 0, the “Total no. of patients with DLTs” value ([2]; 5 mg once weekly, 5 DLT evaluable patients) was 0 and the “Total no. of patients with DLTs” value ([2]; 10 mg once weekly, 7 DLT evaluable patients) was 0. For the same compound, the “Total no. of patients with DLTs” value ([2]; 20 mg once weekly, 6 DLT evaluable patients) was 0, the “Total no. of patients with DLTs” value ([2]; 30 mg once weekly, 4 DLT evaluable patients) was 0 and the “Number of DLTs encountered” value ([2]; 50 mg once a week, 22 patients) was 5 DLTs. For the same compound, the “Total no. of patients with DLTs” value ([2]; 50 mg once weekly, 22 DLT evaluable patients) was 4, the “Patients who experienced DLTs” value ([2]; all dose levels and schedules) was “seven” and the AUClast ([3]; 25 mg twice-weekly) was 14200 ng·h/mL. It also gave a Cmax ([3]; 25 mg twice-weekly) of 232 ng/mL, an AUClast ([3]; 50 mg once-weekly) of 7959 ng/mL and a Cmax ([3]; 50 mg once-weekly) of 552 ng/mL. For the same compound, the t1/2 ([3]; both dosing schedules) was ~20 h, the “Time to peak concentrations” value ([3]; both dosing schedules, postdose) was ~3 h and the Drug accumulation ([3]; days 1 and 22 of cycle 1, multiple- or twice-weekly doses) was “no drug accumulation”. The Apparent clearance ([3]; oral) was ~6.4 L/h, the Volume of distribution ([3]; oral, apparent) was ~200 L and the “HSP70 induction in PBMCs” value (HSP70; once-weekly administration, 2.5 to 60 mg) was “tended to increase with dose across the 5 mg weekly to 30 mg weekly dose groups”. The “HSP70 induction in PBMCs” value (HSP70; twice-weekly administration, 25 mg) was “greater than that seen in once weekly 30 mg to 60 mg dose levels”, the “Partial or complete responses (RECIST)” value (advanced solid tumours [4]; all patients) was “No objective responses were seen; also recorded: No partial or complete responses were observed” and the “Best overall response of stable disease” value (advanced solid tumours [4]; all patients (N=64)) was 25 patients. For the same compound, the “Prolonged stable disease (⩾6 months), patients” value (advanced solid tumours [4]; all patients (N=64)) was 11%, the “Stable disease as best overall response, patients” value (advanced solid tumours [4]; all patients (N=64)) was 39% and the “Stable disease as best overall response, patients” value (advanced solid tumours [4]; twice-weekly dosing schedule (7 out of 11 patients)) was 64%. For the same compound, the “Patients with ⩾25% reduction in sSUVmax of target lesions” value (“Patients with ⩾25% reduction in sSUVmax” for short) (advanced solid tumours [5]; 5 mg weekly) was 1 patient, the “Patients with ⩾25% reduction in sSUVmax” value (advanced solid tumours [5]; 25 mg twice weekly) was 3 patients and the “Patients with ⩾25% reduction in sSUVmax” value (advanced solid tumours [5]; 30 mg weekly) was 1 patient. The “Patients with ⩾25% reduction in sSUVmax” value (advanced solid tumours [5]; 50 mg weekly) was 6 patients, the Complete metabolic response (advanced solid tumours [5]; all patients) was “No complete metabolic response” and the “Distribution in brain tissues” value [6] was “highly distributed in the brain tissues”. The “Effects on CNS” value (rats) was “no effects on CNS” and the “Doses at which tremors and ataxia were observed” value (dogs) was ≥ 2 mg/kg.
